Tests used:
Type in all cases: functional
MCF7 [1] = assay: Growth inhibition of adriamycin-resistant MCF7 cells after 4 days; conditions: Homo sapiens, MCF7, 96 h
Outline: (§1)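 Adherent lines (HeLa S3 in MEM/7% FCS; MCF7 and ADR-Res) seeded at 2 · 10^3 cells per well. After one day, compounds in DMSO were diluted in culture medium over a 5-point range and added. Cells stained with 0.2% crystal violet in 20% ethanol for 1 h, washed, solubilized in 10% acetic acid, A570 read. GI50 = concentration giving 50% growth inhibition versus control.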

HeLa = assay: Growth inhibition of HeLa cells after 4 days; conditions: Homo sapiens, 96 h; outline: as §1
MCF7 [2] = assay: Growth inhibition of MCF7 cells after 4 days; conditions: Homo sapiens, MCF7, 96 h; outline: as §1
CCRF-CEM = assay: Growth inhibition of human CEM cells by Alamar blue assay
Outline: (§2)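 Leukemia lines (CEM, topo I-mutant CEM/C2, HL60, topo II-mutant MX2) seeded in 96-well plates. HL60/MX2 were kept in RPMI1640 with 10% FCS, 10 mM Hepes and 2 mM glutamine. After one day, DMSO-dissolved compounds were diluted in medium over a 5-point range and added. GI50 = concentration giving 50% growth inhibition versus control.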

CEM/C2 [3] = assay: Growth inhibition of topoisomerase 1 mutated CEM/C2 cells by Alamar blue assay; conditions: Homo sapiens; outline: as §2
HL-60 [4] = assay: Growth inhibition of human HL60 cells by Almar blue assay; outline: as §2
[5] = Growth inhibition of topoisomerase 2 mutated mitoxantrone-resistant MX2 cells by Alamar blue assay; conditions: Homo sapiens; outline: as §2
CEM/C2 [6] = assay: Ratio of GI50 for camptothecin-resistant human CEM/C2 cells to GI50 for human CEM cells
Outline: (§3)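 Relative resistance index from GI50 values in paired 5-point growth inhibition assays run in parallel: GI50 in the mutant line (CEM/C2 or MX2) divided by GI50 in its parental line (CEM or HL60).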

HL-60 [7] = assay: Ratio of GI50 for mitoxantrone-resistant human MX2 cells to GI50 for human HL60 cells; outline: as §3

Row | GI50 (MCF7 [1]) | GI50 (HeLa) | GI50 (MCF7 [2]) | GI50 (CCRF-CEM) | GI50 (HL-60 [4]) | Compound | GI50 (CEM/C2 [3]) | GI50 [5] | RatioGI50 (CEM/C2 [6]) | RatioGI50 (HL-60 [7])
1 | 3 µM | 2 µM | 2 µM | 6 µM | 15 µM | Nc1cccc2c(=O)n3c(nc12)-c1nc2ccccc2cc1C3 [16-AMINOLUOTONIN A] | > 40 µM | > 40 µM | >7 | >2.5
2 | > 20 µM | > 10 µM | > 20 µM |  |  | COc1cc2nc3n(c(=O)c2cc1OC)Cc1cc2ccccc2nc1-3 [17,18-DIMETHOXYLUOTONIN A] |  |  |  | 
3 | > 20 µM | > 10 µM | > 20 µM |  |  | O=c1c2ccccc2nc2n1Cc1cc3cc(O)ccc3nc1-2 [10-HYDROXYLUOTONIN A] |  |  |  | 
4 | 13 µM | > 10 µM | 10 µM |  |  | O=c1c2cccc(Cl)c2nc2n1Cc1cc3ccccc3nc1-2 [16-CHLOROLUOTONIN A] |  |  |  | 
5 | 4 µM | 2 µM | 3 µM | 3 µM | 4 µM | CCN(CC)CCOc1ccc2nc3c(cc2c1)Cn1c-3nc2ccccc2c1=O | 7 µM | 10 µM | 2 | 2.5
6 | > 20 µM | > 20 µM | > 20 µM |  |  | O=c1c2cccnc2nc2n1Cc1cc3ccccc3nc1-2 [16-AZALUOTONIN A] |  |  |  | 
7 | > 20 µM | > 20 µM | > 20 µM |  |  | CC(=O)Nc1cccc2c(=O)n3c(nc12)-c1nc2ccccc2cc1C3 [16-ACETAMIDOLUOTONIN A] |  |  |  | 
8 | > 20 µM | 12 µM | > 20 µM |  |  | COc1cccc2c(=O)n3c(nc12)-c1nc2ccccc2cc1C3 [16-METHOXYLUOTONIN A] |  |  |  | 
9 | > 20 µM | 6 µM | 10 µM | 9 µM | > 40 µM | O=c1c2cc(O)c(O)cc2nc2n1Cc1cc3ccccc3nc1-2 [17,18-DIHYDROXYLUOTONIN A] | > 40 µM | > 40 µM | >4 | 
10 | > 20 µM | 10 µM | 13 µM | 30 µM | 20 µM | CN(C)Cc1c(O)ccc2nc3c(cc12)Cn1c-3nc2ccccc2c1=O | > 40 µM | > 40 µM | >1.5 | >2
11 | > 1 µM | > 1 µM | > 1 µM |  |  | CCc1c2c(nc3ccc(OC(=O)N4CCC(N5CCCCC5)CC4)cc13)-c1cc3c(c(=O)n1C2)COC(=O)[C@]3(O)CC [IRINOTECAN] |  |  |  | 
12 | 0.04 µM | 0.03 µM | 0.05 µM |  |  | CC[C@@]1(O)C(=O)OCc2c1cc1n(c2=O)Cc2cc3c(CN(C)C)c(O)ccc3nc2-1 [TOPOTECAN] |  |  |  | 
13 | > 20 µM | > 10 µM | > 20 µM |  |  | COc1ccc2nc3c(cc2c1)Cn1c-3nc2ccccc2c1=O [10-METHOXYLUOTONIN A] |  |  |  | 
14 | 5 µM | 3 µM | 3 µM | ≥ 40 µM |  | O=c1c2ccccc2nc2n1Cc1cc3ccccc3nc1-2 [LUOTONIN A] | > 40 µM |  |  | 
15 | > 20 µM | > 20 µM | > 20 µM |  |  | O=c1c2ccccc2nc2n1Cc1cc3c(CN4CCOCC4)c(O)ccc3nc1-2 |  |  |  | 
16 | 4 µM | 2 µM | 2 µM | 3 µM | 4 µM | CN(C)CCOc1ccc2nc3c(cc2c1)Cn1c-3nc2ccccc2c1=O | 7 µM | 9 µM | 2 | 2

Row | Compound | GI50 (MCF7 [1]) | GI50 (HeLa) | GI50 (MCF7 [2]) | GI50 (CCRF-CEM) | GI50 (HL-60 [4]) | GI50 (CEM/C2 [3]) | GI50 [5] | RatioGI50 (CEM/C2 [6]) | RatioGI50 (HL-60 [7])
17 | O=C1c2c(O)ccc(O)c2C(=O)c2c(NCCNCCO)ccc(NCCNCCO)c21 [MITOXANTRONE] |  |  |  |  | 0.01 µM |  | 0.13 µM |  | 13
18 | CC[C@@]1(O)C(=O)OCc2c1cc1n(c2=O)Cc2cc3ccccc3nc2-1 [CAMPTOTHECIN] | 0.01 µM | 0.01 µM | 0.01 µM | 0.002 µM | 0.03 µM | > 1 µM | 0.02 µM | >500 | 

Source: ChEMBL document CHEMBL1139925, “Synthesis and topoisomerase poisoning activity of A-ring and E-ring substituted luotonin A derivatives” (2007)
